# Assay results published in ChEMBL document CHEMBL3244187, “Structure--activity relationships in cephalosporins prepared from penicillins. 2. Analogues of cephalexin substituted in the 3-methyl group” (J Med Chem, 1977).
# Activity calls are given as the source filed them. The calls are words filed in the database; no cut-off is given here.
# Experiments:
# [1] = test system: Morganella morganii; assay: Antibacterial activity against cephalosporin-resistant Proteus morganii after 18 hrs by serial dilution method; format: functional, organism-based
# In short: (§1)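 MICs by serial dilution on nutrient agar. Inoculum 0.001 mL of undiluted overnight broth culture. Plates incubated 18 h at 37 °C before reading. The S. aureus Russell strain produces β-lactamase and resists benzylpenicillin.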
# [2] = Drug metabolism in mouse assessed as metabolite level in urine by Sarcina lutea antibacterial assay; format: ADME
# In short: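 Urine from dosed mice run on paper strip chromatography in butanol-ethanol-water (4:1:5). Active zones located on agar plates seeded with Sarcina lutea.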
# [3] = Drug level in mouse blood at 50 mg/kg, iv after 2 hrs by microbiological assay; format: ADME, organism-based; set-up: dose 50 mg/kg, route intravenous; conditions: read-out: Drug uptake
# In short: (§2)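 Mice given a single 50 mg/kg dose by the route in the line. Groups of five killed at each time point and blood taken from the cut axilla, heparinized and stored at 4 °C. Blood assayed the same day by large-plate microbiological assay with Sarcina lutea NCTC 8340, overnight at 30 °C. Standards made in mouse blood, with pH 7.2 phosphate-buffered saline as diluent.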
# [4] = test system: Staphylococcus aureus; assay: Antibacterial activity against Staphylococcus aureus Smith infected in po dosed mouse administered 1 hr post infection; format: functional
# In short: (§3)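 Infected mice were treated subcutaneously or orally. Protection is expressed as CD50 in mg/kg, as the total dose given.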
# [5] = Drug level in mouse blood at 50 mg/kg, iv after 30 mins by microbiological assay; format: ADME, organism-based; set-up: dose 50 mg/kg, route intravenous; conditions: read-out: Drug uptake; in short: as §2
# [6] = Drug level in mouse blood at 50 mg/kg, sc after 20 mins by microbiological assay; format: ADME, organism-based; set-up: dose 50 mg/kg, route subcutaneous; conditions: read-out: Drug uptake; in short: as §2
# [7] = Drug level in mouse blood at 50 mg/kg, sc after 4 hrs by microbiological assay; format: ADME, organism-based; set-up: dose 50 mg/kg, route subcutaneous; conditions: read-out: Drug uptake; in short: as §2
# [8] = test system: Pseudomonas aeruginosa; assay: Antibacterial activity against cephalosporin-resistant Pseudomonas aeruginosa after 18 hrs by serial dilution method; format: functional, organism-based; in short: as §1
# [9] = test system: Staphylococcus aureus; assay: Antibacterial activity against Staphylococcus aureus Smith infected in po dosed mouse administered 1 hr and 5 hrs post infection; format: functional; in short: as §3
# [10] = test system: Staphylococcus aureus; assay: Antibacterial activity against Staphylococcus aureus Smith infected in sc dosed mouse administered 1 hr post infection; format: functional; in short: as §3
# [11] = Drug level in mouse blood at 50 mg/kg, po after 30 mins by microbiological assay; format: ADME, organism-based; set-up: dose 50 mg/kg, route oral; conditions: read-out: Drug uptake; in short: as §2
# [12] = Drug level in mouse blood at 50 mg/kg, sc after 10 mins by microbiological assay; format: ADME, organism-based; set-up: dose 50 mg/kg, route subcutaneous; conditions: read-out: Drug uptake; in short: as §2
# [13] = Drug level in mouse blood at 50 mg/kg, iv after 20 mins by microbiological assay; format: ADME, organism-based; set-up: dose 50 mg/kg, route intravenous; conditions: read-out: Drug uptake; in short: as §2
# [14] = test system: Proteus mirabilis; assay: Antibacterial activity against Proteus mirabilis 13 infected in sc dosed mouse administered 1 hr and 5 hrs post infection; format: functional; in short: as §3
# [15] = Drug level in mouse blood at 50 mg/kg, po after 20 mins by microbiological assay; format: ADME, organism-based; set-up: dose 50 mg/kg, route oral; conditions: read-out: Drug uptake; in short: as §2
# [16] = Drug level in mouse blood at 50 mg/kg, po after 2 hrs by microbiological assay; format: ADME, organism-based; set-up: dose 50 mg/kg, route oral; conditions: read-out: Drug uptake; in short: as §2
# [17] = test system: Proteus mirabilis; assay: Antibacterial activity against Proteus mirabilis 13 infected in sc dosed mouse administered 1 hr post infection; format: functional; in short: as §3
# [18] = test system: Escherichia coli; assay: Antibacterial activity against Escherichia coli 8 infected in sc dosed mouse administered 1 hr post infection; format: functional; in short: as §3
# [19] = test system: Enterobacter cloacae; assay: Antibacterial activity against cephalosporin-resistant Enterobacter cloacae after 18 hrs by serial dilution method; format: functional, organism-based; in short: as §1
# [20] = Drug level in mouse blood at 50 mg/kg, sc after 30 mins by microbiological assay; format: ADME, organism-based; set-up: dose 50 mg/kg, route subcutaneous; conditions: read-out: Drug uptake; in short: as §2
# [21] = Drug level in mouse blood at 50 mg/kg, iv after 1 hr by microbiological assay; format: ADME, organism-based; set-up: dose 50 mg/kg, route intravenous; conditions: read-out: Drug uptake; in short: as §2
# [22] = Drug level in mouse blood at 50 mg/kg, po after 4 hrs by microbiological assay; format: ADME, organism-based; set-up: dose 50 mg/kg, route oral; conditions: read-out: Drug uptake; in short: as §2
# [23] = test system: Escherichia coli; assay: Antibacterial activity against Escherichia coli 8 infected in sc dosed mouse administered 1 hr and 5 hrs post infection; format: functional; in short: as §3
# [24] = test system: Staphylococcus aureus; assay: Antibacterial activity against Staphylococcus aureus Smith infected in sc dosed mouse administered 1 hr and 5 hrs post infection; format: functional; in short: as §3
# [25] = Drug level in mouse blood at 50 mg/kg, po after 10 mins by microbiological assay; format: ADME, organism-based; set-up: dose 50 mg/kg, route oral; conditions: read-out: Drug uptake; in short: as §2
# [26] = test system: Escherichia coli; assay: Antibacterial activity against Escherichia coli 8 infected in po dosed mouse administered 1 hr and 5 hrs post infection; format: functional; in short: as §3
# [27] = Drug level in mouse blood at 50 mg/kg, iv after 4 hrs by microbiological assay; format: ADME, organism-based; set-up: dose 50 mg/kg, route intravenous; conditions: read-out: Drug uptake; in short: as §2
# [28] = Drug level in mouse blood at 50 mg/kg, po after 1 hr by microbiological assay; format: ADME, organism-based; set-up: dose 50 mg/kg, route oral; conditions: read-out: Drug uptake; in short: as §2
# [29] = test system: Klebsiella aerogenes; assay: Antibacterial activity against Klebsiella aerogenes after 18 hrs by serial dilution method; format: functional
# In short: (§4)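 MICs by serial dilution on nutrient agar. Inoculum 0.001 mL of undiluted overnight broth culture. Plates incubated at 37 °C for 18 h before reading.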
# [30] = Drug level in mouse blood at 50 mg/kg, iv after 10 mins by microbiological assay; format: ADME, organism-based; set-up: dose 50 mg/kg, route intravenous; conditions: read-out: Drug uptake; in short: as §2
# [31] = Drug level in mouse blood at 50 mg/kg, sc after 2 hrs by microbiological assay; format: ADME, organism-based; set-up: dose 50 mg/kg, route subcutaneous; conditions: read-out: Drug uptake; in short: as §2
# [32] = Drug level in mouse blood at 50 mg/kg, sc after 1 hr by microbiological assay; format: ADME, organism-based; set-up: dose 50 mg/kg, route subcutaneous; conditions: read-out: Drug uptake; in short: as §2
# [33] = test system: Escherichia coli; assay: Antibacterial activity against Escherichia coli 8 infected in po dosed mouse administered 1 hr post infection; format: functional; in short: as §3
# [34] = Drug level in mouse blood at 50 mg/kg, po after 15 mins by microbiological assay
# [35] = test system: Escherichia coli; assay: Antibacterial activity against Escherichia coli after 18 hrs by serial dilution method; format: functional; in short: as §4
# [36] = test system: Proteus mirabilis; assay: Antibacterial activity against Proteus mirabilis after 18 hrs by serial dilution method; format: functional; in short: as §4
# [37] = test system: Staphylococcus aureus; assay: Antibacterial activity against Staphylococcus aureus Oxford after 18 hrs by serial dilution method; format: functional; in short: as §4
# [38] = test system: Shigella sonnei; assay: Antibacterial activity against Shigella sonnei after 18 hrs by serial dilution method; format: functional; in short: as §4
# [39] = test system: Salmonella typhi; assay: Antibacterial activity against Salmonella typhi after 18 hrs by serial dilution method; format: functional, Salmonella enterica subsp. enterica serovar Typhi; conditions: Salmonella enterica; in short: as §1
# [40] = test system: Staphylococcus aureus; assay: Antibacterial activity against beta-lactamase producing benzylpenicillin-resistant Staphylococcus aureus Russell after 18 hrs by serial dilution method; format: functional; in short: as §1
SMILES,Activity [1],Drug metabolism [2],CD50 [4],concentration at 20 min [6],concentration at 4 h [7],Activity [8],CD50 [9],CD50 [10],concentration at 0.5 h [11],concentration at 10 min [12],CD50 [14],concentration at 20 min [15],concentration at 2 h [16],CD50 [17],CD50 [18],concentration at 0.5 h [20],concentration at 4 h [22],concentration at 1 h [28],concentration at 2 h [31],concentration at 1 h [32],also measured
N[C@@H](C(=O)N[C@@H]1C(=O)N2C(C(=O)O)=C(Cc3ccc(C(=O)O)cc3)CS[C@H]12)c1ccccc1,inactive,metabolite_detected,17 mg/kg,87400 ng/mL,9300 ng/mL,inactive,28 mg/kg,1.25 mg/kg,1600 ng/mL,75200 ng/mL,19 mg/kg,< 1000 ng/mL,2300 ng/mL,14 mg/kg,130 mg/kg,68800 ng/mL,1900 ng/mL,2400 ng/mL,22000 ng/mL,48000 ng/mL,concentration at 2 h [3]: 4500 ng/mL; concentration at 0.5 h [5]: 39200 ng/mL; concentration at 20 min [13]: 48200 ng/mL; Activity [19]: inactive; concentration at 1 h [21]: 25400 ng/mL; CD50 [23]: 60 mg/kg; CD50 [24]: 1.8 mg/kg; concentration at 10 min [25]: < 1000 ng/mL; CD50 [26]: 2000 mg/kg; concentration at 4 h [27]: 2400 ng/mL; MIC [29]: 2.5 µg/mL; concentration at 10 min [30]: 70300 ng/mL; CD50 [33]: >1000 mg/kg
CC1=C(C(=O)O)N2C(=O)[C@@H](NC(=O)[C@H](N)c3ccccc3)[C@H]2SC1 [CEPHALEXIN ANHYDROUS],,,0.25 mg/kg,20500 ng/mL,< 150 ng/mL,,0.38 mg/kg,0.46 mg/kg,21700 ng/mL,27000 ng/mL,84 mg/kg,,2500 ng/mL,64 mg/kg,7.4 mg/kg,13300 ng/mL,560 ng/mL,8300 ng/mL,420 ng/mL,3000 ng/mL,concentration at 0.25 h [34]: 23900 ng/mL; MIC [35]: 12.5 µg/mL; MIC [36]: 12.5 µg/mL; MIC [37]: 1.25 µg/mL; MIC [38]: 5 µg/mL; MIC [39]: 5 µg/mL; CD50 [23]: 17 mg/kg; CD50 [24]: 1 mg/kg; CD50 [26]: 17 mg/kg; MIC [40]: 5 µg/mL; MIC [29]: 5 µg/mL; CD50 [33]: 8.5 mg/kg
N[C@@H](C(=O)N[C@@H]1C(=O)N2C(C(=O)O)=C(Cc3cccc(C(=O)O)c3)CS[C@H]12)c1ccccc1,inactive,metabolite_notdetected,,64200 ng/mL,1600 ng/mL,inactive,,,1800 ng/mL,84200 ng/mL,,1050 ng/mL,1600 ng/mL,,,49600 ng/mL,550 ng/mL,1700 ng/mL,13700 ng/mL,26200 ng/mL,MIC [38]: 25 µg/mL; Activity [19]: inactive; concentration at 10 min [25]: 870 ng/mL
